Results as given in ChEMBL document CHEMBL1138290 (J Med Chem, 2007).
Blank lines part the entries; values can stand above or below the compound they belong to.

What was measured:
K562 = test: Antiproliferative activity against human K562 cells after 48 hrs; format: functional, cell-based; conditions: K562, 48 h
In short: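 Growth of K562 cells measured by counting cells with a hemocytometer after 48 h (2 days) of drug treatment. IC50 is the mean of at least three independent determinations.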

Tubulin [1] = target: Tubulin (Sus scrofa, UniProt P02554+P02550); test: Inhibition of porcine brain tubulin polymerization
Tubulin [2] = test: Displacement of [3H]colchicine from biotinylated tubulin by scintillation proximity assay; format: protein-complex assay, Homo sapiens
[3] = Cytotoxicity against human KB/HeLa cells after 48 hrs by XTT assay; format: functional, cell-based
In short: (§1)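 XTT proliferation assay with 48 h incubation with test compound. Each experiment run at least in duplicate (n = 2). IC50 calculated by nonlinear regression of dose-response curves.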

SK-OV-3 = test: Cytotoxicity against human SKOV3 cells after 48 hrs by XTT assay; format: functional, cell-based; conditions: SK-OV-3, 48 h; in short: as §1
SF-268 = test: Cytotoxicity against human SF268 cells after 48 hrs by XTT assay; format: functional, cell-based; conditions: SF-268, 48 h; in short: as §1
NCI-H460 = test: Cytotoxicity against human NCI-H460 cells after 48 hrs by XTT assay; format: functional, cell-based; conditions: NCI-H460, 48 h; in short: as §1
RKO [4] = test: Cytotoxicity against human RKO cells after 48 hrs by XTT assay; format: functional, cell-based; in short: as §1
RKO [5] = test: Cytotoxicity against human RKO cells with ectopic-inducible expression of p27kip1 after 48 hrs by XTT assay; format: functional, cell-based; in short: as §1
[6] = Antiproliferative activity against rat L12 cells after 48 hrs by XTT assay; format: functional, cell-based
[7] = Antiproliferative activity against rat multidrug-resistant L12 cells after 48 hrs by XTT assay; format: functional, cell-based; conditions: L1.2, 48 h; in short: as §1
L1210 [8] = test: Antiproliferative activity against mouse L1210 cells after 48 hrs by XTT assay; format: functional, cell-based; conditions: L1210, 48 h; in short: as §1
L1210 [9] = test: Antiproliferative activity against mouse vincristine-resistant L1210 cells after 48 hrs by XTT assay; format: functional, cell-based; conditions: L1210, 48 h; in short: as §1
P388 [10] = test: Antiproliferative activity against mouse P388 cells after 48 hrs by XTT assay; format: functional, cell-based; conditions: P388, 48 h; in short: as §1
P388 [11] = test: Antiproliferative activity against mouse adriamycin-resistant P388 cells after 48 hrs by XTT assay; format: functional, cell-based; conditions: P388, 48 h; in short: as §1
[12] = Cell cycle arrest in KB/HeLa cells assessed as accumulation at G2/M phase after 24 hrs by flow cytometric analysis; format: functional, cell-based; conditions: Homo sapiens
In short: (§2)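 Subconfluent KB/HeLa cells exposed to a range of compound concentrations for 24 h. Cell cycle phase distribution determined by flow cytometry. Experiments run at least in duplicate (n = 2).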

[13] = Cell cycle arrest in KB/HeLa cells assessed as accumulation at S phase at 0.1 nM after 24 hrs by flow cytometric analysis; format: functional, cell-based; conditions: Homo sapiens; in short: as §2
[14] = Cell cycle arrest in KB/HeLa cells assessed as accumulation at S phase at 3.16 nM after 24 hrs by flow cytometric analysis; format: functional, cell-based; conditions: Homo sapiens; in short: as §2
[15] = Cell cycle arrest in KB/HeLa cells assessed as accumulation at S phase at 0.3 nM after 24 hrs by flow cytometric analysis; format: functional, cell-based; conditions: Homo sapiens; in short: as §2
[16] = Cell cycle arrest in KB/HeLa cells assessed as accumulation at S phase at 1 nM after 24 hrs by flow cytometric analysis; format: functional, cell-based; conditions: Homo sapiens; in short: as §2
[17] = Cell cycle arrest in KB/HeLa cells assessed as accumulation at S phase at 10 nM after 24 hrs by flow cytometric analysis; format: functional, cell-based; conditions: Homo sapiens; in short: as §2
[18] = Cell cycle arrest in KB/HeLa cells assessed as accumulation at S phase at 31.6 nM after 24 hrs by flow cytometric analysis; format: functional, cell-based; conditions: Homo sapiens; in short: as §2
[19] = Cell cycle arrest in KB/HeLa cells assessed as accumulation at S phase at 100 nM after 24 hrs by flow cytometric analysis; format: functional, cell-based; conditions: Homo sapiens; in short: as §2
[20] = Cell cycle arrest in KB/HeLa cells assessed as accumulation at S phase at 316 nM after 24 hrs by flow cytometric analysis; format: functional, cell-based; conditions: Homo sapiens; in short: as §2
[21] = Cell cycle arrest in KB/HeLa cells assessed as accumulation at S phase at 1000 nM after 24 hrs by flow cytometric analysis; format: functional, cell-based; conditions: Homo sapiens; in short: as §2
[22] = Cell cycle arrest in KB/HeLa cells assessed as accumulation at G2M phase at 0.1 nM after 24 hrs by flow cytometric analysis; format: functional, cell-based; conditions: Homo sapiens; in short: as §2
[23] = Cell cycle arrest in KB/HeLa cells assessed as accumulation at G2M phase at 0.3 nM after 24 hrs by flow cytometric analysis; format: functional, cell-based; conditions: Homo sapiens; in short: as §2
[24] = Cell cycle arrest in KB/HeLa cells assessed as accumulation at G2M phase at 1 nM after 24 hrs by flow cytometric analysis; format: functional, cell-based; conditions: Homo sapiens; in short: as §2
[25] = Cell cycle arrest in KB/HeLa cells assessed as accumulation at G2M phase at 3.16 nM after 24 hrs by flow cytometric analysis; format: functional, cell-based; conditions: Homo sapiens
[26] = Cell cycle arrest in KB/HeLa cells assessed as accumulation at G2M phase at 10 nM after 24 hrs by flow cytometric analysis; format: functional, cell-based; conditions: Homo sapiens; in short: as §2
[27] = Cell cycle arrest in KB/HeLa cells assessed as accumulation at G2M phase at 31.6 nM after 24 hrs by flow cytometric analysis; format: functional, cell-based; conditions: Homo sapiens; in short: as §2
[28] = Cell cycle arrest in KB/HeLa cells assessed as accumulation at G2M phase at 100 nM after 24 hrs by flow cytometric analysis; format: functional, cell-based; conditions: Homo sapiens; in short: as §2
[29] = Cell cycle arrest in KB/HeLa cells assessed as accumulation at G2M phase at 316 nM after 24 hrs by flow cytometric analysis; format: functional, cell-based; conditions: Homo sapiens; in short: as §2
[30] = Cell cycle arrest in KB/HeLa cells assessed as accumulation at G2M phase at 1000 nM after 24 hrs by flow cytometric analysis; format: functional, cell-based; conditions: Homo sapiens; in short: as §2
[31] = Cell cycle arrest in KB/HeLa cells assessed as accumulation at G1 phase at 0.1 nM after 24 hrs by flow cytometric analysis; format: functional, cell-based; conditions: Homo sapiens; in short: as §2
[32] = Cell cycle arrest in KB/HeLa cells assessed as accumulation at G1 phase at 0.3 nM after 24 hrs by flow cytometric analysis; format: functional, cell-based; conditions: Homo sapiens; in short: as §2
[33] = Cell cycle arrest in KB/HeLa cells assessed as accumulation at G1 phase at 1 nM after 24 hrs by flow cytometric analysis; format: functional, cell-based; conditions: Homo sapiens; in short: as §2
[34] = Cell cycle arrest in KB/HeLa cells assessed as accumulation at G1 phase at 3.16 nM after 24 hrs by flow cytometric analysis; format: functional, cell-based; conditions: Homo sapiens; in short: as §2
[35] = Cell cycle arrest in KB/HeLa cells assessed as accumulation at G1 phase at 10 nM after 24 hrs by flow cytometric analysis; format: functional, cell-based; conditions: Homo sapiens; in short: as §2
[36] = Cell cycle arrest in KB/HeLa cells assessed as accumulation at G1 phase at 31.6 nM after 24 hrs by flow cytometric analysis; format: functional, cell-based; conditions: Homo sapiens; in short: as §2
[37] = Cell cycle arrest in KB/HeLa cells assessed as accumulation at G1 phase at 100 nM after 24 hrs by flow cytometric analysis; format: functional, cell-based; conditions: Homo sapiens; in short: as §2
[38] = Cell cycle arrest in KB/HeLa cells assessed as accumulation at G1 phase at 316 nM after 24 hrs by flow cytometric analysis; format: functional, cell-based; conditions: Homo sapiens; in short: as §2
[39] = Cell cycle arrest in KB/HeLa cells assessed as accumulation at G1 phase at 1000 nM after 24 hrs by flow cytometric analysis; format: functional, cell-based; conditions: Homo sapiens; in short: as §2

SMILES: COc1ccc(S(=O)(=O)Oc2c3ccccc3cc3ccccc23)cc1
- IC50 (K562): 90 nM
- IC50 (Tubulin [1]): 1.2 µM
- IC50 (Tubulin [2]): 560 nM
- IC50 [3]: 370 nM
- IC50 (SK-OV-3): 250 nM
- IC50 (SF-268): 340 nM
- IC50 (NCI-H460): 640 nM
- IC50 (RKO [4]): 280 nM
- IC50 (RKO [5]): > 9 µM
- IC50 [6]: 440 nM
- IC50 [7]: 360 nM
- IC50 (L1210 [8]): 540 nM
- IC50 (L1210 [9]): 460 nM
- IC50 (P388 [10]): 380 nM
- IC50 (P388 [11]): 270 nM
- EC50 [12]: 135 nM
- Activity [13]: 26.7%
- Activity [14]: 26%
- Activity [15]: 26%
- Activity [16]: 26.2%
- Activity [17]: 25.5%
- Activity [18]: 26.8%
- Activity [19]: 31%
- Activity [20]: 4.8%
- Activity [21]: 8.4%
- Activity [22]: 11.9%
- Activity [23]: 12.4%
- Activity [24]: 11.7%
- Activity [25]: 11.4%
- Activity [26]: 12.6%
- Activity [27]: 11.4%
- Activity [28]: 12.6%
- Activity [29]: 94.4%
- Activity [30]: 90.5%
- Activity [31]: 61.4%
- Activity [32]: 61.6%
- Activity [33]: 62.1%
- Activity [34]: 62.7%
- Activity [35]: 61.8%
- Activity [36]: 61.8%
- Activity [37]: 56.4%
- Activity [38]: 0.8%
- Activity [39]: 1.1%

SMILES: COc1ccc(S(=O)(=O)Oc2c3cccc(Cl)c3cc3c(Cl)cccc23)cc1
- IC50 (K562): 1700 nM
- IC50 (Tubulin [1]): > 10 µM

SMILES: O=S(=O)(Oc1c2ccccc2cc2sccc12)c1ccc(NO)cc1
- IC50 (K562): 400 nM

Further lines, with some results ahead:

- IC50 (K562): 480 nM
- IC50 (Tubulin [1]): 0.39 µM
SMILES: COc1cccc(S(=O)(=O)Oc2c3ccccc3cc3ccccc23)c1

- IC50 (K562): 530 nM
- IC50 (Tubulin [1]): 0.74 µM
SMILES: Cc1cccc(S(=O)(=O)Oc2c3ccccc3cc3sccc23)c1

- EC50 [12]: 2.4 nM
SMILES: CC[C@]1(O)C[C@H]2CN(CCc3c([nH]c4ccccc34)[C@@](C(=O)OC)(c3cc4c(cc3OC)N(C=O)[C@H]3[C@@](O)(C(=O)OC)[C@H](OC(C)=O)[C@]5(CC)C=CCN6CC[C@]43[C@@H]65)C2)C1 [VINCRISTINE]
- Activity [13]: 27.7%
- Activity [14]: 26%
- Activity [15]: 24%
- Activity [16]: 28.3%
- Activity [17]: 13.1%
- Activity [18]: 7.2%
- Activity [19]: 4.8%
- Activity [20]: 5.9%
- Activity [22]: 11.1%
- Activity [23]: 11.7%
- Activity [24]: 17.2%
- Activity [25]: 65.8%
- Activity [26]: 86.7%
- Activity [27]: 92.6%
- Activity [28]: 95.1%
- Activity [29]: 93.8%
- Activity [31]: 61.2%
- Activity [32]: 64.5%
- Activity [33]: 53.7%
- Activity [34]: 6.5%
- Activity [35]: 0.5%
- Activity [36]: 1%
- Activity [37]: 0.2%
- Activity [38]: 0.2%
